Active and inactive are the calls of the source. The rule behind the calls is not given here.
Tests used:
Leishmania amazonensis [1] = assay: Antileishmanial activity against Leishmania amazonensis MPRO/BR/1972/M1841-LV-79 after 72 hrs by MTT assay; type: functional, organism-based; conditions: MPRO/BR/1972/M1841-LV-79, 72 h
Procedure, shortened: (§1)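 Promastigotes from 4-day-old LIT cultures (10% heat-inactivated FCS), seeded at 8 × 10^6 parasites/mL. Compounds dissolved in DMSO, tested at 10 concentrations from 100 to 0.098 μg/mL. 72 h at 28 °C. MTT-PMS added, 75 min in dark at 28 °C, then 10% SDS for 30 min at room temperature. Absorbance read at 490 nm. Triplicate per concentration, IC50 from percentage cytotoxicity. Pentamidine isothionate was the reference drug.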

Leishmania chagasi [2] = assay: Antileishmanial activity against Leishmania chagasi MHOM/BR/1974/PP75 after 72 hrs by MTT assay; type: functional, organism-based; conditions: MHOM/BR/1974/PP75, 72 h; procedure, shortened: as §1
[3] = Cytotoxicity against Balb/c mouse peritoneal macrophages after 24 hrs by MTT assay; type: cell-based; conditions: Peritoneal macrophage cell
Procedure, shortened: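 Thioglycolate-elicited peritoneal macrophages (3 mL of 3% given i.p., harvested 3 days later by PBS pH 7.2 lavage). Cells in RPMI 1640 with 5% FCS, antibiotics and mercaptoethanol, stock suspension at 5 × 10^6 cells/mL. Mixed 1:1 with test solution, 24 h at 37 °C, 7.5% CO2. MTT added for 3 h, formazan dissolved in 2-propanol, OD read at 590 nm versus RPMI-only control. Triplicate.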

[4] = Selectivity index, ratio of IC50 for Balb/c mouse peritoneal macrophages to IC50 for epimastigotes of Trypanosoma cruzi
Procedure, shortened: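 Ratio of IC50 in Balb/c peritoneal macrophages (24 h MTT) to IC50 against T. cruzi Y-strain epimastigotes (72 h MTT, 28 °C).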

Trypanosoma cruzi [5] = assay: Antitrypanosomal activity against epimastigotes of Trypanosoma cruzi after 72 hrs by MTT assay; type: functional, organism-based
Procedure, shortened: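 Y-strain epimastigotes grown axenically at 28 °C in LIT with 10% FCS, harvested at 7 days (exponential phase). Test wells held 1 × 10^7 parasites/mL. Compounds from DMSO stock at 10 concentrations spanning 100–0.098 μg/mL. 72 h at 28 °C. MTT-PMS added, 75 min in dark, then 10% SDS for 30 min. Read at 595 nm, triplicate. Benznidazole served as reference.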

Leishmania amazonensis [6] = assay: Antileishmanial activity against Leishmania amazonensis MPRO/BR/1972/M1841-LV-79 at 100 uM after 72 hrs by MTT assay; type: functional, organism-based
Leishmania chagasi [7] = assay: Antileishmanial activity against Leishmania chagasi MHOM/BR/1974/PP75 at 100 uM after 72 hrs by MTT assay; type: functional, organism-based
Trypanosoma cruzi [8] = assay: Antitrypanosomal activity against epimastigotes of Trypanosoma cruzi at 100 uM after 72 hrs by MTT assay; type: functional, organism-based

| IC50 (Trypanosoma cruzi [5]) | Structure (SMILES) | IC50 (Leishmania amazonensis [1]) | IC50 (Leishmania chagasi [2]) | IC50 [3] | Ratio IC50 [4] | Activity (Leishmania amazonensis [6]) | Activity (Leishmania chagasi [7]) | Activity (Trypanosoma cruzi [8]) |
| --- | --- | --- | --- | --- | --- | --- | --- | --- |
| 27.7 µM | CC(=O)OC[C@]12[C@H](OC(C)=O)[C@@H](OC(=O)c3ccccc3)[C@@H]3[C@@H](O)[C@@]14O[C@@]3(C)COC(=O)c1cccnc1[C@@H](C)[C@H](C)C(=O)O[C@@H]([C@H](OC(C)=O)[C@@H]2OC(C)=O)[C@]4(C)O [ILICIFOLIUNINE A] | > 100 µM | > 100 µM | 1280 µM | 46.2 | – | – | – |
| 42.7 µM | O=C(Cn1ccnc1[N+](=O)[O-])NCc1ccccc1 [BENZNIDAZOLE] | – | – | 1140 µM | 26.7 | – | – | – |

The next lines start with the compound.

| Structure (SMILES) | IC50 (Trypanosoma cruzi [5]) | IC50 (Leishmania amazonensis [1]) | IC50 (Leishmania chagasi [2]) | IC50 [3] | Ratio IC50 [4] | Activity (Leishmania amazonensis [6]) | Activity (Leishmania chagasi [7]) | Activity (Trypanosoma cruzi [8]) |
| --- | --- | --- | --- | --- | --- | --- | --- | --- |
| CC(=O)OC[C@]12[C@H](OC(C)=O)[C@@H](OC(=O)c3ccccc3)[C@@H]3[C@@H](OC(C)=O)[C@@]14O[C@@]3(C)COC(=O)c1cccnc1[C@@H](C)[C@H](C)C(=O)O[C@@H]([C@H](OC(C)=O)[C@@H]2OC(C)=O)[C@]4(C)O | 41.9 µM | > 100 µM | 1.4 µM | 1850 µM | 44 | – | – | – |
| CC(=O)OC[C@]12[C@H](OC(C)=O)[C@H](OC(C)=O)[C@@H]3[C@@H](OC(C)=O)[C@@]14O[C@@]3(C)COC(=O)c1cccnc1C(C)C(C)C(=O)O[C@@H]([C@H](OC(C)=O)[C@@H]2OC(=O)c1ccccc1)[C@]4(C)O (stereo partly specified) | – | – | – | – | – | inactive | inactive | inactive |
| N=C(N)c1ccc(OCCCCCOc2ccc(C(=N)N)cc2)cc1 [PENTAMIDINE] | – | 7 µM | 5.1 µM | – | – | – | – | – |
| CC(=O)OC[C@]12[C@H](OC(C)=O)[C@@H](OC(=O)c3ccccc3)[C@@H]3[C@@H](OC(C)=O)[C@@]14O[C@@]3(C)COC(=O)c1cccnc1CCC(C)C(=O)O[C@@H]([C@H](OC(C)=O)[C@@H]2OC(C)=O)[C@]4(C)O (stereo partly specified) | – | – | – | – | – | inactive | inactive | inactive |

Reference: ChEMBL document CHEMBL2046375, “Antiprotozoal sesquiterpene pyridine alkaloids from Maytenus ilicifolia” (J Nat Prod, 2012)
